Assay results pooled from the literature.
Protocols differ between the studies behind these lines. pIC50: −log10 of the molar value.
Observed: cell growth or viability

SMILES	cell line	assay	conditions	quantity	result
OC1CCN(c2ccc(/C=N/NC(=S)Nc3ccccc3)cc2)CC1	BEAS-2B	MTT	24 h	pIC50	4.72
FC(F)(F)c1ccc(-c2noc(-c3nn(Cc4ccc(Cl)cc4Cl)c4ccccc34)n2)cc1	human Fibroblast	–	48 h	pIC50	3.89
OCc1ccc(-c2nn(Cc3cccc(Cl)c3)c3ccccc23)o1	RBE	ATP luminescence	–	pIC50	5.85
CC(=O)ON=C1C=CC(=C(C#N)c2ccccc2)C=C1	human Fibroblast	MTT	48 h	IC50	20.3 µg/mL
c1ccc(Cc2nnc(-c3nn(Cc4ccccc4)c4ccccc34)o2)cc1	human Fibroblast	–	48 h	pIC50	3.20
Cc1ccc(Cn2nc(-c3ccc(CO)o3)c3ccccc32)cc1	RBE	ATP luminescence	–	pIC50	5.77
CC(=O)N1CCC(Nc2cc(C(=O)NC[C@H](O)CN3CCc4ccccc4C3)ncn2)CC1	MDA-MB-435S	CCK-8	72 h	pIC50	< 4.00
OC1CCN(c2ccc(/C=N/NC(=S)Nc3ccc(Cl)cc3)cc2)CC1	BEAS-2B	MTT	24 h	pIC50	4.86
CNCc1ccc(-c2nn(Cc3ccccc3)c3ccccc23)o1	RBE	ATP luminescence	–	pIC50	4.67
CCOC(=O)c1c(C)nc2ccc(-c3cccc(F)c3)cc2c1O	MDA-MB-468	MTT	48 h	pIC50	5.40
Fc1ccc2c(-c3nnc(Cc4ccccc4)s3)nn(Cc3ccc(Cl)cc3Cl)c2c1	human Fibroblast	–	48 h	pIC50	3.72
c1ccc2c(c1)ncn2Cn1cncn1	BEAS-2B	MTT	24 h	pIC50	3.58
FC(F)(F)c1ccc(-c2nnc(-c3nn(Cc4ccc(Cl)cc4Cl)c4ccccc34)o2)cc1	human Fibroblast	–	48 h	pIC50	4.00
CC(C)CNC(=S)N/N=C/c1ccc(N2CCC(O)CC2)cc1	BEAS-2B	MTT	24 h	pIC50	4.97
COc1cccc2c1C(=O)c1c(O)c3c(c(O)c1C2=O)C[C@@](O)(C(=O)CO)C[C@@H]3O[C@H]1C[C@H](N)[C@H](O)[C@H](C)O1	RBE	–	96 h	pIC50	7.67
CCOC(=O)c1c(C)nc2ccc(-c3ccc(F)cc3)cc2c1O	MDA-MB-468	MTT	48 h	pIC50	5.30
Fc1ccc2c(-c3ncc(-c4ccccc4)o3)nn(Cc3ccccc3)c2c1	human Fibroblast	–	48 h	pIC50	3.70
C/C(=N\CCNCC/N=C(\C)c1c(O)c2ccccc2oc1=O)c1c(O)c2ccccc2oc1=O	BEAS-2B	MTT	48 h	pIC50	4.88

SMILES	cell line	assay	conditions	quantity	result
c1ccc(Cn2nc(-c3nc(-c4ccccc4)n[nH]3)c3ccccc32)cc1	human Fibroblast	–	48 h	pIC50	4.14
OCc1ccc(-c2nn(Cc3cccnc3)c3cccnc23)o1	RBE	ATP luminescence	–	pIC50	5.30
Cc1cccc(C)c1NC(=S)N/N=C/c1ccc(N2CCC(O)CC2)cc1	BEAS-2B	MTT	24 h	pIC50	4.90
Cc1nc2ccc(-c3ccc(OCc4ccccc4)c(F)c3)cc2c(O)c1C(=O)O	MDA-MB-468	MTT	48 h	pIC50	≤ 4.00
CC(c1ccccc1)n1nc(-c2ccc(CO)o2)c2ccccc21 (stereo not drawn)	RBE	ATP luminescence	–	pIC50	5.38
COc1ccc2c(-c3ncc(-c4ccccc4)o3)nn(Cc3ccccc3)c2c1	human Fibroblast	–	48 h	pIC50	4.05
OCn1cncn1	BEAS-2B	MTT	24 h	pIC50	< 3.10
COc1cccc(Cn2nc(-c3ccc(CO)o3)c3ccccc32)c1	RBE	ATP luminescence	–	pIC50	6.33
C/C(=N\c1nc(N)nc(/N=C(\C)c2c(O)c3ccccc3oc2=O)n1)c1c(O)c2ccccc2oc1=O	BEAS-2B	MTT	48 h	pIC50	4.19
CCc1nc(C(N)=O)c(Nc2ccc(N3CCC(N4CCN(C)CC4)CC3)c(OC)c2)nc1NC1CCOCC1	MV4-11	resazurin	–	pIC50	7.60
OCc1ccc(-c2nn(-c3ccccc3)c3ccccc23)o1	RBE	ATP luminescence	–	pIC50	5.37
COc1cccc2c1C(=O)c1c(O)c3c(c(O)c1C2=O)C[C@@](O)(C(=O)CO)C[C@@H]3O[C@H]1C[C@H](N)[C@H](O)[C@H](C)O1	BEAS-2B	MTT	48 h	pIC50	5.39
OC1CCN(c2ccc(/C=N/NC(=S)NCc3ccc(Cl)cc3)cc2)CC1	BEAS-2B	MTT	24 h	pIC50	4.87
CN1CCC(NC2CCc3[nH]c4c(C(N)=O)ccc(-c5ccccc5Cl)c4c3C2)CC1 (stereo not drawn)	RBE	–	96 h	pIC50	8.84
Cc1nc2ccc(-c3ccc(F)cc3)cc2c(O)c1C(=O)O	MDA-MB-468	MTT	48 h	pIC50	≤ 4.00
C/C(=N\C(=N)/N=C(\C)c1c(O)c2ccccc2oc1=O)c1c(O)c2ccccc2oc1=O	BEAS-2B	MTT	48 h	pIC50	4.35
COc1ccc(Cn2nc(-c3ccc(CO)o3)c3ccccc32)cc1	RBE	ATP luminescence	–	pIC50	5.95
CCOC(=O)c1c(C)nc2ccc(-c3ccc(F)cc3F)cc2c1O	MDA-MB-468	MTT	48 h	pIC50	5.10
